Source: ChEMBL document CHEMBL4425103, “Diving into the Water: Inducible Binding Conformations for BRD4, TAF1(2), BRD9, and CECR2 Bromodomains” (J Med Chem, 2016)

Key:
[1] = tested on: T1, Chromatin remodeling regulator CECR2 (Homo sapiens), Q9BXF3 [Y520I]; test: Binding affinity to CECR2 Y520I mutant (unknown origin) assessed as change in melting temperature at 10 uM by SYPRO red dye based differential scanning fluorimetry
T1 sequence (whole entry): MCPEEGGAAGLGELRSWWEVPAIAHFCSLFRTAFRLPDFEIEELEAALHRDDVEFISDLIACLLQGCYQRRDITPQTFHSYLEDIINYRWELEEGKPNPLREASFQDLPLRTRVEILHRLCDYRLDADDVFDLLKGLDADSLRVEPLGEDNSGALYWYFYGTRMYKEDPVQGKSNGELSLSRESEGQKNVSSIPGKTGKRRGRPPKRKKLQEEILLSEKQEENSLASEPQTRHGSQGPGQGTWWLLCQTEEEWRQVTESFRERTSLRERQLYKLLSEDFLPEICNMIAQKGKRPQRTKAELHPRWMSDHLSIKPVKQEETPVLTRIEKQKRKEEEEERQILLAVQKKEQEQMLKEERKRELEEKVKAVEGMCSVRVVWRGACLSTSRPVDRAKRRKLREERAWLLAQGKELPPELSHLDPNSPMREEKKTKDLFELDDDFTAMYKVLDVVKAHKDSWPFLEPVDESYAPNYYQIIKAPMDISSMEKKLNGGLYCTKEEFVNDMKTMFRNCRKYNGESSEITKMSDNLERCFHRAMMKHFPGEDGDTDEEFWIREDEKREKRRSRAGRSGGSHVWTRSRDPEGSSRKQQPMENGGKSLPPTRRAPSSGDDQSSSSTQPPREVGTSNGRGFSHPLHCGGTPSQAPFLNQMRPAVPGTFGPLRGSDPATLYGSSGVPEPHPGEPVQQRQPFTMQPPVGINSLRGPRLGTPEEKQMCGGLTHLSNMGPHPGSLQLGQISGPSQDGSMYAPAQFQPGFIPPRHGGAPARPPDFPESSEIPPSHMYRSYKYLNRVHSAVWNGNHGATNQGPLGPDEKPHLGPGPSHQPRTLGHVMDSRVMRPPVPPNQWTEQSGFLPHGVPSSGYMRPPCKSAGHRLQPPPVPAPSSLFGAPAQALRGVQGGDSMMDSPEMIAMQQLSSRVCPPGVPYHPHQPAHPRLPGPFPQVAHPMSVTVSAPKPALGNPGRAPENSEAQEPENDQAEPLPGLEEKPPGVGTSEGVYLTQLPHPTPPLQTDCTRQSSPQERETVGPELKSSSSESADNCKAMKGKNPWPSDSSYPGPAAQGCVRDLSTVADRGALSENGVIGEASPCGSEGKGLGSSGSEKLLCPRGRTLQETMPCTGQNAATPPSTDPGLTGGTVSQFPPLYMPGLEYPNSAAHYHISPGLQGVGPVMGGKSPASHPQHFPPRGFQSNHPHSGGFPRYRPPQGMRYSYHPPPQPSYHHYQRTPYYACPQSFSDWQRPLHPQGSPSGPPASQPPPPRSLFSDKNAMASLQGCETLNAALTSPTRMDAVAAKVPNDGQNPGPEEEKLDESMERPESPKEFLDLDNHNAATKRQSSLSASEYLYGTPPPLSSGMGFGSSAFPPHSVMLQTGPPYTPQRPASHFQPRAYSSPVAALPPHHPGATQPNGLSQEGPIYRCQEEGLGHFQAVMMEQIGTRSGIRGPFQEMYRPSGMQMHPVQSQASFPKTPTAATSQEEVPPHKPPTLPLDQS
In short: (§1)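 Differential scanning fluorimetry: aggregate removed by centrifugation, then bromodomain at 4 µM final with 10X SYPRO Red, 10 µM compound and 0.2% DMSO in 20 mM HEPES pH 7.7, 100 mM NaCl. Heated 25 to 95 °C, fluorescence read at 1 °C steps. Apparent Tm taken from melt curves; mean of at least five wells for CECR2.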

[2] = biological target: Chromatin remodeling regulator CECR2 (Homo sapiens, UniProt Q9BXF3); test: Binding affinity to wild type CECR2 (unknown origin) assessed as change in melting temperature at 10 uM by SYPRO red dye based differential scanning fluorimetry; in short: as §1
Chain of Chromatin remodeling regulator CECR2 (Q9BXF3 whole entry, looked up): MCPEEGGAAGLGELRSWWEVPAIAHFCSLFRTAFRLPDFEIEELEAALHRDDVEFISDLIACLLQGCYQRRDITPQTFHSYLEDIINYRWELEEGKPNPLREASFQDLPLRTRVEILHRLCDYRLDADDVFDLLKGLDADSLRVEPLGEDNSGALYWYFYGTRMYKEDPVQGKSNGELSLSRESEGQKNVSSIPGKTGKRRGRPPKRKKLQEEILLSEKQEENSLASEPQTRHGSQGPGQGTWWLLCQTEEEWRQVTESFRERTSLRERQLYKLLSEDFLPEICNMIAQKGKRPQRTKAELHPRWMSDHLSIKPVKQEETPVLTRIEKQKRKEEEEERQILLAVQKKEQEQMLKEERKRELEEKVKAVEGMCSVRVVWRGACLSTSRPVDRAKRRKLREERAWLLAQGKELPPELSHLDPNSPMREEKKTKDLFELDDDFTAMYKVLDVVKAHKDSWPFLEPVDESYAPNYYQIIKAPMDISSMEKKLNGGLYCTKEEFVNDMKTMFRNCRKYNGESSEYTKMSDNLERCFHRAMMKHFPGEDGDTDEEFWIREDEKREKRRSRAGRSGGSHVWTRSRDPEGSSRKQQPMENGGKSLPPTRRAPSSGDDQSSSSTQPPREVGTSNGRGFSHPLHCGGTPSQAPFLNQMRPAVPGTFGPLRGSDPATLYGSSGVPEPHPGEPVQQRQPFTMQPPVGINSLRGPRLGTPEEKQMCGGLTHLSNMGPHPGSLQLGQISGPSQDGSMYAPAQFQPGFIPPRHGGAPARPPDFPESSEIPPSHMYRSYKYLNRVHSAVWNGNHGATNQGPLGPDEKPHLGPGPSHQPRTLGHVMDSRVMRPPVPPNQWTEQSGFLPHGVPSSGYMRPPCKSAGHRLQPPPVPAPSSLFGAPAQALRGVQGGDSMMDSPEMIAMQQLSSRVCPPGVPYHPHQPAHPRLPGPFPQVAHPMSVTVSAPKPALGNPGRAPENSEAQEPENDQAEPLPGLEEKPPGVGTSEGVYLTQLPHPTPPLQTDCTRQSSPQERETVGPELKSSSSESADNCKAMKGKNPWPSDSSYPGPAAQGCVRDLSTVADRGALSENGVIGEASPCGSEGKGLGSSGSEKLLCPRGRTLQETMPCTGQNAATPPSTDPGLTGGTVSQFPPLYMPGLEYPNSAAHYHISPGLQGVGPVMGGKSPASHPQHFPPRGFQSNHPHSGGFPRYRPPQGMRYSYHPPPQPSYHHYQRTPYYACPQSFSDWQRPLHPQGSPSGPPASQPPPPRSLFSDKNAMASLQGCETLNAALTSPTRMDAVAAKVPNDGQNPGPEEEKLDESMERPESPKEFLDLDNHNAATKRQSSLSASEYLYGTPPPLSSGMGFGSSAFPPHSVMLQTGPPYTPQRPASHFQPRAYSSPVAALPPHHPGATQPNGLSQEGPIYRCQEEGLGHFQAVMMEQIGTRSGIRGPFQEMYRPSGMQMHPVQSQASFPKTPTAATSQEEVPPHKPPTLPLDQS

## CN(C)C(=O)c1cccc(-c2cn(C)c(=O)c3[nH]ccc23)c1
[1]
  ΔTm: 3 °C
[2]
  ΔTm: 6 °C

## C=CCn1cc(-c2cccc(C(=O)N(C)C)c2)c2cc[nH]c2c1=O
[1]
  ΔTm: -1 °C
[2]
  ΔTm: 6 °C
